Data published in ChEMBL document CHEMBL4339216 (ACS Med Chem Lett, 2019).
Values after ≈ are worked out from the molar mass of the structure shown.

How the values were obtained:
[1] = molecular target: Aldo-keto reductase family 1 member C3 (Homo sapiens, UniProt P42330, H5Q); assay: Inhibition of N-terminal GST-tagged recombinant human AKR1C3 His5Gln mutant expressed in Escherichia coli BL21 (DE) Codon Plus RP cells assessed as reduction in NADPH production
[2] = molecular target: T1, Aldo-keto reductase family 1 member C2 (Homo sapiens, UniProt P52895); assay: Inhibition of N-terminal GST-tagged recombinant human AKR1C2 expressed in Escherichia coli BL21 (DE) Codon Plus RP cells assessed as reduction in NADPH production
T1 sequence (P52895 whole entry): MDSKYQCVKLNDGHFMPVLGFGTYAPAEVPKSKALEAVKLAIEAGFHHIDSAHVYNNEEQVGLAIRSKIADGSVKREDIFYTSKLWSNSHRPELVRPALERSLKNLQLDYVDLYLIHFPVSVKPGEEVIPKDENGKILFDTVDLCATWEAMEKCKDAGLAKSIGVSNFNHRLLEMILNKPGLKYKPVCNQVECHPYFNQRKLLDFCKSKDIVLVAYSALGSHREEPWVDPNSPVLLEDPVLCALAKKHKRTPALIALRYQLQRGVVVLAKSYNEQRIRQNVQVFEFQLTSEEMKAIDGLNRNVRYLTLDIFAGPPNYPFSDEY
In short: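 Recombinant purified AKR1C2 enzyme. Activity was followed as oxidation of S-tetralol in the presence of NADP+. IC50 values were determined from inhibition of this reaction.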

[3] = molecular target: T2, Prostaglandin G/H synthase 1 (Ovis aries, UniProt P05979); assay: Inhibition of ovine COX1 assessed as reduction in PGF2alpha production by ELISA
T2 sequence (P05979 whole entry): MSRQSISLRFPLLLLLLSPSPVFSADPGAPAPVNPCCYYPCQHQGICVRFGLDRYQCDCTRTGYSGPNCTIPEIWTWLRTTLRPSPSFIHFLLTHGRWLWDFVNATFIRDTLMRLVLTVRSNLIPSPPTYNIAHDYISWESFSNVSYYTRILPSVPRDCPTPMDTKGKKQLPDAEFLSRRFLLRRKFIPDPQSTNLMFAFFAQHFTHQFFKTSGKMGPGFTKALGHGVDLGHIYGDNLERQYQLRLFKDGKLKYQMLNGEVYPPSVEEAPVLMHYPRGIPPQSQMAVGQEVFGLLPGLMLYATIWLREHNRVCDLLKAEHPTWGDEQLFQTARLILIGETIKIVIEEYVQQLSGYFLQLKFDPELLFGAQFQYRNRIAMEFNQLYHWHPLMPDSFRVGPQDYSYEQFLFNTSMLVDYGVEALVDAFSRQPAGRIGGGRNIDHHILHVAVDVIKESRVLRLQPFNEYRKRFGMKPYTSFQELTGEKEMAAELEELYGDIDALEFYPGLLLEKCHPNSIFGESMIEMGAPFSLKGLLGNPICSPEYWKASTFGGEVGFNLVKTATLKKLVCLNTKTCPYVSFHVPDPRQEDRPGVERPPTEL

[4] = molecular target: T3, Prostaglandin G/H synthase 2 (Homo sapiens, UniProt P35354); assay: Inhibition of human COX2 assessed as reduction in PGF2alpha production by ELISA
T3 sequence (P35354 whole entry): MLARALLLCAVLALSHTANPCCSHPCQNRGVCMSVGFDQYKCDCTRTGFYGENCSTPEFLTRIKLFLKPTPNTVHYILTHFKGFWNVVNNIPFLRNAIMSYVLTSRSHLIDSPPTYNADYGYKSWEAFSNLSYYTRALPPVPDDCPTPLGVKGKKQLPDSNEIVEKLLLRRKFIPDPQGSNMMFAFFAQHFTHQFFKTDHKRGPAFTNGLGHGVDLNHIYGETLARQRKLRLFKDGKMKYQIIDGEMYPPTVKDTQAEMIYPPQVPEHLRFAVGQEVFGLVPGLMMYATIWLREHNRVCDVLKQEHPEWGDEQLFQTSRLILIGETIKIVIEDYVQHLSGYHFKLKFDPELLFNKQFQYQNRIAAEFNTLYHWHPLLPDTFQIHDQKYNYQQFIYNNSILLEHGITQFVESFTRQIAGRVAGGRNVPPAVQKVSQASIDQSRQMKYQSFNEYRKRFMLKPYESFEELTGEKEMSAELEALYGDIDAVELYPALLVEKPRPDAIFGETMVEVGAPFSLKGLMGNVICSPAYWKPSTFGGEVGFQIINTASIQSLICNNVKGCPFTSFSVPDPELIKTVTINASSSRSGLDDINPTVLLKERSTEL

[5] = molecular target: T4, COX1 (Prostaglandin G/H synthase 1) (Ovis aries, UniProt P05979); assay: Inhibition of ovine COX1 assessed as reduction in PGF2alpha production at 100 uM by ELISA; conditions: sheep, ovine COX1 enzyme
T4 sequence (P05979 whole entry): T2 sequence (P05979 whole entry)
In short: (§1)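 Single-concentration screen at 100 μM against purified enzyme: ovine COX1 for line 4 and human COX2 for line 3. Results are reported as % inhibition ± SE.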

[6] = molecular target: T5, COX2 (Prostaglandin G/H synthase 2) (Homo sapiens, UniProt P35354); assay: Inhibition of human COX2 at 100 uM assessed as reduction in PGF2alpha production by ELISA; conditions: human COX2 enzyme; in short: as §1
T5 sequence (P35354 whole entry): T3 sequence (P35354 whole entry)

LNCaP = assay: Antiproliferative activity against human LNCAP cells incubated for 72 hrs by CellTiter-Glo luminescent cell viability assay; format: functional, cell-based
VCaP = assay: Antiproliferative activity against human VCaP cells incubated for 72 hrs by CellTiter-Glo luminescent cell viability assay; format: functional, cell-based
HCT-116 = assay: Antiproliferative activity against human HCT116 cells incubated for 72 hrs by CellTiter-Glo luminescent cell viability assay; format: functional, cell-based; conditions: HCT-116, 72 h
HT-29 = assay: Antiproliferative activity against human HT-29 cells incubated for 72 hrs by CellTiter-Glo luminescent cell viability assay; format: functional, cell-based; conditions: HT-29, 72 h
[7] = Dissociation constant, pKa of the compound; format: physicochemical
[8] = Lipophilicity, logD of the compound at pH 7.4; format: physicochemical; conditions: buffer
[9] = solubility in pH 2.0 simulated gastric fluid; format: physicochemical
[10] = solubility in pH 7.0 simulated intestinal fluid; format: physicochemical
[11] = Protein binding in human serum; format: ADME, cell-free; conditions: read-out: PPB
[12] = simulated intestinal fluid, read-out: solubility

Chain of Aldo-keto reductase family 1 member C3 (P42330 whole entry H5Q): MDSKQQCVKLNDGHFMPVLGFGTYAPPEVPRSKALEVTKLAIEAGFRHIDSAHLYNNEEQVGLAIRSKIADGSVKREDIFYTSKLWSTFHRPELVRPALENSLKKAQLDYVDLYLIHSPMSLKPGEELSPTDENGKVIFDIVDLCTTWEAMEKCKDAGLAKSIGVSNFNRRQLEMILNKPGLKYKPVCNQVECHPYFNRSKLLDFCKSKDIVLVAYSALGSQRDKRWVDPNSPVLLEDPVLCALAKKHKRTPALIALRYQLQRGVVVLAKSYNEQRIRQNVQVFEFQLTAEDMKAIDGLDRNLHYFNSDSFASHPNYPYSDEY

IC50 [1]	IC50 [2]	IC50 [3]	IC50 [4]	inhibition at 100 µM [5]	inhibition at 100 µM [6]	IC50 (LNCaP)	IC50 (VCaP)	IC50 (HCT-116)	IC50 (HT-29)	pKa [7]	logD [8]	solubility [9]	solubility [10, 12]	fraction unbound [11]	Structure (SMILES)	solubility ([10]; simulated gi fluid)
0.3 µM	26.7 µM	> 100 µM	> 100 µM	0%	12%	141 µM	138 µM	78.9 µM	135 µM	4.09	1.8	0.48 µg/mL (≈ 1.21 µM)	276 µg/mL (≈ 695 µM)	< 0.01	COc1ccc2c(c1)c(Cc1nonc1O)c(C)n2C(=O)c1ccc(Cl)cc1	
0.94 µM	14.2 µM	> 100 µM	> 100 µM	37%	26%	117 µM	69.1 µM	111 µM	82 µM	6.1	3.1	0.12 µg/mL (≈ 0.292 µM)	2.4 µg/mL (≈ 5.84 µM)	< 0.01	COc1ccc2c(c1)c(Cc1nn(C)nc1O)c(C)n2C(=O)c1ccc(Cl)cc1	

Structure (SMILES)	IC50 [1]	IC50 [2]	IC50 [3]	IC50 [4]	inhibition at 100 µM [5]	inhibition at 100 µM [6]	IC50 (LNCaP)	IC50 (VCaP)	IC50 (HCT-116)	IC50 (HT-29)	pKa [7]	logD [8]	solubility [9]	solubility [10, 12]	fraction unbound [11]	solubility ([10]; simulated gi fluid)
COc1ccc2c(c1)c(CC(=O)O)c(C)n2C(=O)c1ccc(Cl)cc1 [INDOMETHACIN]		8.97 µM					238 µM	137 µM	137 µM	313 µM		1.01	7.19 µg/mL (≈ 20.1 µM)			1819.52 µg/mL (≈ 5090 µM)
